Tests used:
[1] = tested on: OVCAR-4; assay: NCI in vitro five dose anticancer assay; type: cell-based, human
[2] = tested on: EKVX; assay: NCI in vitro five dose anticancer assay; type: cell-based, human; details: 48 h
[3] = tested on: T-47D; assay: NCI in vitro five dose anticancer assay; type: cell-based, human; details: 48 h
[4] = tested on: NCI-H522; assay: NCI in vitro five dose anticancer assay; type: cell-based, human
[5] = tested on: OVCAR-3; assay: NCI in vitro five dose anticancer assay; type: cell-based, human
[6] = tested on: OVCAR-8; assay: NCI in vitro five dose anticancer assay; type: cell-based, human
[7] = tested on: SK-MEL-2; assay: NCI in vitro five dose anticancer assay; type: cell-based, human
[8] = tested on: SNB-19; assay: NCI in vitro five dose anticancer assay; type: cell-based, human
[9] = tested on: NCI-H322M; assay: NCI in vitro five dose anticancer assay; type: cell-based, human; details: 48 h
[10] = tested on: M14; assay: NCI in vitro five dose anticancer assay; type: cell-based, human
[11] = tested on: U251; assay: NCI in vitro five dose anticancer assay; type: cell-based, human
[12] = tested on: UACC-257; assay: NCI in vitro five dose anticancer assay; type: cell-based, human
[13] = tested on: A498; assay: NCI in vitro five dose anticancer assay; type: cell-based, human
[14] = tested on: OVCAR-5; assay: NCI in vitro five dose anticancer assay; type: cell-based, human
[15] = tested on: 786–0; assay: NCI in vitro five dose anticancer assay; type: cell-based, human
[16] = tested on: SF-539; assay: NCI in vitro five dose anticancer assay; type: cell-based, human
[17] = tested on: full panel of 58 human tumor cell lines; assay: NCI in vitro five dose anticancer assay, whole panel; type: cell-based; details: read-out: GI50 (range over panel)
[18] = tested on: SR cell line; assay: NCI in vitro one dose anticancer assay; type: cell-based; details: Homo sapiens, 48 h, read-out: % growth inhibition
Outline: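 NCI protocol. Test compound added once at 10−5 M to ~60 human tumour lines from nine subpanels. Incubated 48 h at 37 °C, 5% CO2, 95% air, 100% relative humidity. Endpoint by sulforhodamine B protein staining with spectrophotometric absorbance. Growth of treated cells reported as percent of untreated cells.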

[19] = tested on: HS 578T; assay: NCI in vitro five dose anticancer assay; type: cell-based, human; details: 48 h
[20] = tested on: LOX IMVI; assay: NCI in vitro five dose anticancer assay; type: cell-based, human; details: 48 h
[21] = tested on: SR; assay: NCI in vitro five dose anticancer assay; type: cell-based, human; details: 48 h
[22] = tested on: NCI-H226; assay: NCI in vitro five dose anticancer assay; type: cell-based, human
[23] = tested on: PC-3; assay: NCI in vitro five dose anticancer assay; type: cell-based, human
[24] = tested on: SN12C; assay: NCI in vitro five dose anticancer assay; type: cell-based, human; details: 48 h
[25] = tested on: RPMI-8226; assay: NCI in vitro five dose anticancer assay; type: cell-based, human
[26] = tested on: MDA-MB231/ATCC; assay: NCI in vitro five dose anticancer assay; type: cell-based, human
[27] = tested on: SK-MEL-28; assay: NCI in vitro five dose anticancer assay; type: cell-based, human
[28] = tested on: NCI/ADR-RES; assay: NCI in vitro five dose anticancer assay; type: cell-based, human; details: 48 h
[29] = tested on: Jurkat; assay: MTT anti-proliferative assay; type: cell-based, human; details: Homo sapiens, Jurkat, 24 h, read-out: IC50 ± SD, Jurkat
[30] = tested on: SK-MEL-5; assay: NCI in vitro five dose anticancer assay; type: cell-based, human
[31] = tested on: HOP-62; assay: NCI in vitro five dose anticancer assay; type: cell-based, human
[32] = tested on: HCT-15; assay: NCI in vitro five dose anticancer assay; type: cell-based, human
[33] = tested on: UO-31; assay: NCI in vitro five dose anticancer assay; type: cell-based, human
[34] = biological target: c-Src (Homo sapiens, UniProt P12931); assay: Src kinase assay; type: biochemical
[35] = tested on: MOLT-4; assay: NCI in vitro five dose anticancer assay; type: cell-based, human
[36] = Non-Small Cell Lung Cancer, five dose, SRB

Chain of c-Src (P12931 whole entry): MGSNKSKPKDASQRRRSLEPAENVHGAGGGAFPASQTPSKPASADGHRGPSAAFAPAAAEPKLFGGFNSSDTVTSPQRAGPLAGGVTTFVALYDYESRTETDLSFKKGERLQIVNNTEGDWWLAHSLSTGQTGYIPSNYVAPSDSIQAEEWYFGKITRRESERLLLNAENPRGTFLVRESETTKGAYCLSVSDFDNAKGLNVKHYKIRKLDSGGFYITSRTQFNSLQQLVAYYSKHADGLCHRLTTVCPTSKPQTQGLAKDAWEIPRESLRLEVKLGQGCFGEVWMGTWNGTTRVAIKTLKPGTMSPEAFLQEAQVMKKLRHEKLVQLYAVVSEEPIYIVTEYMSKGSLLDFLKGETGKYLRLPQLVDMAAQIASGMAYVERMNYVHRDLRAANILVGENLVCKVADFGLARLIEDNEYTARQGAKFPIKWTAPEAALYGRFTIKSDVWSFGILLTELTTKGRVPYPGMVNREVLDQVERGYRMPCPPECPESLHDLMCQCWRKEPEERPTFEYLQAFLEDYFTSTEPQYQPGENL

Compound `COc1ccc(C=CC(=O)c2ccc(NC(=O)CSc3nnc(-c4cc(OC)c(OC)c(OC)c4)o3)cc2)cc1` [Compound 8v, N-(4-(3-(4-Methoxyphenyl)acryloyl)phenyl)-2-((5-(3,4,5-trimethoxy-phenyl)-1,3,4-oxadiazol-2-yl)thio)acetamide] has a GI50 ([1]; Homo sapiens, OVCAR-4, 48 h) of 2000 nM, a TGI ([1]; OVCAR-4, Ovarian Cancer, five dose, 48 h, SRB) of 4620 nM and a GI50 ([2]; Homo sapiens) of 1790 nM. It also gave a TGI [2, 36] of 3980 nM, a GI50 ([3]; Homo sapiens, T47D) of 2050 nM and a TGI ([3]; T-47D, Breast cancer, five dose, SRB) of 5080 nM. For the same compound, the GI50 ([4]; Homo sapiens, NCI-H522, 48 h) was 1550 nM, the TGI ([4]; NCI-H522, Non-Small Cell Lung Cancer, five dose, 48 h, SRB) was 3210 nM and the GI50 ([5]; Homo sapiens, OVCAR-3, 48 h) was 1780 nM. For the same compound, the TGI ([5]; OVCAR-3, Ovarian Cancer, five dose, 48 h, SRB) was 3380 nM, the GI50 ([6]; Homo sapiens, OVCAR-8, 48 h) was 2320 nM and the TGI ([6]; OVCAR-8, Ovarian Cancer, five dose, 48 h, SRB) was 5730 nM. The GI50 ([7]; Homo sapiens, SK-MEL-2, 48 h) was 1790 nM, the TGI ([7]; SK-MEL-2, Melanoma, five dose, 48 h, SRB) was 4820 nM and the GI50 ([8]; Homo sapiens, SNB-19, 48 h) was 1780 nM. It also gave a TGI ([8]; SNB-19, CNS cancer, five dose, 48 h, SRB) of 3560 nM, a GI50 ([9]; Homo sapiens) of 1590 nM and a TGI [9, 36] of 2980 nM. The GI50 ([10]; Homo sapiens, M14, 48 h) was 1600 nM, the TGI ([10]; M14, Melanoma, five dose, 48 h, SRB) was 3300 nM and the GI50 ([11]; Homo sapiens, U-251, 48 h) was 1680 nM. It also gave a TGI ([11]; U251, CNS cancer, five dose, 48 h, SRB) of 3180 nM, a GI50 ([12]; Homo sapiens, UACC-257, 48 h) of 2160 nM and a TGI ([12]; UACC-257, Melanoma, five dose, 48 h, SRB) of 4690 nM. It also gave a TGI ([13]; A498, Renal Cancer, five dose, 48 h, SRB) of 23600 nM, a GI50 ([13]; Homo sapiens, A498, 48 h) of 11000 nM and a GI50 ([14]; Homo sapiens, OVCAR-5, 48 h) of 1720 nM. It also gave a TGI ([14]; OVCAR-5, Ovarian Cancer, five dose, 48 h, SRB) of 3300 nM, a TGI ([15]; 786–0, Renal Cancer, five dose, 48 h, SRB) of 3360 nM and a GI50 ([15]; Homo sapiens, 786-0, 48 h) of 1700 nM. The GI50 ([16]; Homo sapiens, SF-539, 48 h) was 1640 nM, the TGI ([16]; SF-539, CNS cancer, five dose, 48 h, SRB) was 3030 nM and the GI50 [17] was 320 to 11000 nM. For the same compound, the inhibition at 10 µM [18] was 32.9 to 160%, the TGI ([19]; HS 578T, Breast cancer, five dose, SRB) was 7760 nM and the GI50 ([19]; Homo sapiens, Hs-578T) was 2650 nM. For the same compound, the GI50 ([20]; Homo sapiens) was 320 nM, the TGI ([20]; Melanoma, five dose, SRB) was 1280 nM and the GI50 ([21]; Homo sapiens) was 1860 nM. It also gave a TGI ([21]; Leukemia, five dose, SRB) of 4010 nM, a GI50 ([22]; Homo sapiens, NCI-H226, 48 h) of 2670 nM and a TGI ([22]; NCI-H226, Non-Small Cell Lung Cancer, five dose, 48 h, SRB) of 5690 nM. For the same compound, the GI50 ([23]; Homo sapiens, PC-3, 48 h) was 1750 nM, the TGI ([23]; PC-3, Prostate Cancer, five dose, 48 h, SRB) was 3300 nM and the GI50 ([24]; Homo sapiens) was 1830 nM. For the same compound, the TGI ([24]; Renal Cancer, five dose, SRB) was 3570 nM, the GI50 ([25]; Homo sapiens, RPMI-8226, 48 h) was 1730 nM and the TGI ([25]; RPMI-8226, Leukemia, five dose, 48 h, SRB) was 4310 nM. It also gave a GI50 ([26]; Homo sapiens, MDA-MB-231, 48 h) of 1820 nM, a TGI ([26]; MDA-MB231/ATCC, Breast cancer, five dose, 48 h, SRB) of 3500 nM and a GI50 ([27]; Homo sapiens, SK-MEL-28, 48 h) of 1740 nM. The TGI ([27]; SK-MEL-28, Melanoma, five dose, 48 h, SRB) was 3400 nM, the GI50 ([28]; Homo sapiens) was 2420 nM and the TGI ([28]; Ovarian Cancer, five dose, SRB) was 7030 nM. For the same compound, the IC50 [29] was 2360 ± 470 nM, the GI50 ([30]; Homo sapiens, SK-MEL-5, 48 h) was 2140 nM and the TGI ([30]; SK-MEL-5, Melanoma, five dose, 48 h, SRB) was 5240 nM. The TGI ([31]; HOP-62, Non-Small Cell Lung Cancer, five dose, 48 h, SRB) was 4530 nM, the GI50 ([31]; Homo sapiens, HOP-62, 48 h) was 2130 nM and the TGI ([32]; HCT-15, Colon Cancer, five dose, 48 h, SRB) was 3220 nM. It also gave a GI50 ([32]; Homo sapiens, HCT-15, 48 h) of 1630 nM, a GI50 ([33]; Homo sapiens, UO-31, 48 h) of 1460 nM and a TGI ([33]; UO-31, Renal Cancer, five dose, 48 h, SRB) of 2970 nM. The IC50 [34] was 960 ± 200 nM, the GI50 ([35]; Homo sapiens, MOLT-4, 48 h) was 2050 nM and the TGI ([35]; MOLT-4, Leukemia, five dose, 48 h, SRB) was 5270 nM.

From PMC6923798 (Bioorganic chemistry, 2018)
